# Screens from PubChem.
# Compounds with a hit are over-represented: about 3.4% of the library has one in this group of screens.
# rRNA inh HTS: selective bacterial rRNA inhibition in E. coli. E. coli WT GFP vs humanized-ribosome RFP mutants, fluorescence, 24 h; stronger effect = lower value; DMSO median 0, no signal -100. 350,000 compounds, 1.6% hits. GFP signal change (wild-type ribosome), % (no concentration beside the values);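 active means significant combined selectivity score with lowered wild-type GFP, culture density cut under 30%, mutant RFP and density less affected; inactive means any of these conditions unmet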
# SIRT5 inh: blocks human SIRT5 desuccinylation of peptide. Q9NXA8. Purified SirT5, succinyl-peptide AMC, trypsin-coupled fluorescence. inhibition, % at 15 µM. 330,000 compounds, 1.1% hits. AID 652115; in the data active means inhibition above about 15%; inconclusive means no clear call, values can overlap the other calls
# MLL AF4-AF9 inh: inhibitors of human MLL-AF4/AF9 interaction; P42568; AlphaScreen, biotin-AF4 peptide binding to FLAG-AF9; inhibition, % at 10 µM; 350,000 compounds, 0.47% hits;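 active means every replicate reaching a set inhibition limit, whatever the replicate mean, cut at about 25% in these data; inconclusive means mean inhibition reaches that limit but some replicates miss it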;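 further: 0% = plate neutral control median and 100% = total signal loss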
# E-sel inducer: induces E-selectin expression in human endothelial cells | P16581 | HUVEC E-selectin immunofluorescence imaging; normalized: neutral wells 0, TNF-alpha wells 100 | activation, % at 7.58 µM | 260,000 compounds, 0.37% hits;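 active means mean E-selectin-positive cell signal at least 10% of the positive control, reached in at least 60% of replicates, without over 20% cell loss; inconclusive means no rule given, readout overlaps actives, possibly toxicity-flagged; inactive means the rest, including those meeting only one limit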
#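 Material: HUVEC primary endothelial cells; Amount: 3,000 cells per well; Dosing: single concentration; Medium: EGM-2 growth medium on 0.1% gelatin-coated wells; Read-out basis: percent E-selectin-positive cells; Signal: immunofluorescence imaging; Control set: TNF-alpha, DMSO.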
# ERAP1 inh: blocks human ERAP1 aminopeptidase activity. Q9NZ08. recombinant ERAP1, Leu-AMC fluorescence, 60 min. inhibition, % at 10.7 µM. 340,000 compounds, 0.15% hits. AID 652197;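 active means mean replicate inhibition of at least 30%, or all replicates individually reaching that 30% level; inactive means mean below 30% and not every replicate reaching it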;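 further: 0% = neutral control wells and 100% = L-leucinethiol positive control wells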
# Target sequence (Q9NZ08 whole entry, looked up): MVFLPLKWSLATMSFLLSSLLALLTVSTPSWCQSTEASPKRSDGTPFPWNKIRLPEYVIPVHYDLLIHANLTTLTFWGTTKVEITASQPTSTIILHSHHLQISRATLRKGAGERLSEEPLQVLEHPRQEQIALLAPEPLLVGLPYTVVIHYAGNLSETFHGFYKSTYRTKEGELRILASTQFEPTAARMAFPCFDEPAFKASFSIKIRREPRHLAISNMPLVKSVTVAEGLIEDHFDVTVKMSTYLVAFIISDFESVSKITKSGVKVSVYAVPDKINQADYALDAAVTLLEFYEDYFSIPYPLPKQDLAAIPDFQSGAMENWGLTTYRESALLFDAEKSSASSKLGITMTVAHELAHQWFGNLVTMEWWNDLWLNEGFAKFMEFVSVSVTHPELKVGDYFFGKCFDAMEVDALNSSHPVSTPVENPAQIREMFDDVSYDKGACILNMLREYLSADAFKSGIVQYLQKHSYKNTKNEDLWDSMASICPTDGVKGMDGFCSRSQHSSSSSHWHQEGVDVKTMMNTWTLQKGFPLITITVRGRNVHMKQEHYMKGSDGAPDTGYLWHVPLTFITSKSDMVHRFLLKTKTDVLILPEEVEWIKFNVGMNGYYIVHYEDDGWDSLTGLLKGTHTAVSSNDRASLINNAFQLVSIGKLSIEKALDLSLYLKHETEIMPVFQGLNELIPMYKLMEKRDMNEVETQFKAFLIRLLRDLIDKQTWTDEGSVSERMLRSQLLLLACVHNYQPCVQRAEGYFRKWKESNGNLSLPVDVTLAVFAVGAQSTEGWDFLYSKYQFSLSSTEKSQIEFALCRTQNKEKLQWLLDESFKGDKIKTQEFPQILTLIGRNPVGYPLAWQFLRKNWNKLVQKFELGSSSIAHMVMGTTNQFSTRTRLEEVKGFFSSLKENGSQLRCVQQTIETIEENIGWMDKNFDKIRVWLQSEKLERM
# S100A4 MyoIIA: S100A4-myosin IIA interaction inhibition; S100A4/TAMRA-MyoIIA peptide fluorescence polarization; inhibition, % at 10.7 µM; 360,000 compounds, 0.14% hits;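 active means mean inhibition of at least 70% across replicates, with every replicate also reaching that level; inconclusive means mean inhibition reaches 70% but some replicates fall short; inactive means mean inhibition below 70%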
#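 incubation = readout 5 min after mixing, signal stable up to 60 min | system = S100A4 monomer protein | buffer or medium = HEPES pH 7.2 with CaCl2, KCl, NaCl, DTT, Triton | benchmarks = neutral control DMSO, positive control TFP | also added = fluorescent myosin IIA peptide, 5 nM | compound dosing = one concentration per compound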
# * hit, by the source's call; ? = inconclusive; . = no result given.
SMILES,rRNA inh HTS,SIRT5 inh,MLL AF4-AF9 inh,E-sel inducer,ERAP1 inh,S100A4 MyoIIA
O=C1CC(N2CCC(c3nc4ccccc4[nH]3)CC2)C(=O)N1c1ccccc1F (centres undefined),20,18*,0,.,-2,3
COc1ccc(C(=O)OCCN2CCCCC2)cc1,13,25*,2,.,-3,20
CC(C)CC#Cc1ccc2c(c1)O[C@H](CN(C)S(=O)(=O)c1cccc(F)c1)[C@H](C)CN([C@H](C)CO)S2(=O)=O,5,21*,-2,0,-2,-4
CN1C(=O)c2cc(NC(=O)C3CCCCC3)ccc2OC[C@@H]2O[C@@H](CC(=O)NCc3ccccc3F)CC[C@H]21,-1,-1,-1,0,-2,0
Clc1cccc(OCCCN2CCCC2)c1Cl,11,-3,0,0,0,0
CCCOc1ccc(C(O)C(CN2CCOCC2)c2ccccc2)cc1 (centres undefined),13,-7,.,.,1,-4
Cc1cccc(S(=O)(=O)N2CCCCN3[C@H](CO)[C@@H](c4ccc(-c5ccccc5)cc4)[C@H]3C2)c1,.,22*,7,.,0,3
COc1cccc(/C=N/NC(=O)C(C)n2nc(C)c([N+](=O)[O-])c2C)c1O (centres undefined),-22*,-7,5,0,-1,-1
CN(C)c1ccc(C=C2C=C(c3ccccc3)OC2=O)cc1,1,.,-9,0,-1,8
CCC(=O)N1CC(=O)N2[C@H](CO)[C@H](c3ccc(-c4ccccc4F)cc3)[C@H]2C1,1,-2,-2,1,.,11
CNC(=S)c1cc(C(C)(C)C)c(O)c(C(C)(C)C)c1,-21*,-5,-3,1,-2,-2
O=C(O)c1cccc(-n2cccc2/C=C2\NC(=O)N(Cc3ccc(F)cc3)C2=O)c1,8,16*,2,.,0,-1
C[C@@H]1CN([C@H](C)CO)C(=O)Cc2cc(NC(=O)CCC(F)(F)F)ccc2O[C@@H]1CN(C)Cc1ccc(Cl)c(Cl)c1,-8,2,1,-5,1,-7
COCC(=O)N1CCC2(CC1)CN[C@@H](CO)c1c2c2ccc(OC)cc2n1C,9,-3,-7,0,-1,-28
C[C@H](NC(=O)C[C@@H]1C[C@@H]2c3cc(NS(=O)(=O)c4ccc(F)cc4)ccc3O[C@@H]2[C@H](CO)O1)c1ccccc1,-3,1,-1,1,3,1
COc1ccc2c3c(n(C)c2c1)[C@@H](CO)N(C(=O)Nc1ccc(F)cc1)CC31CN(Cc2cccnc2)C1,4,1,27*,-1,2,9
O=S(=O)(NCCC1CC1(Cl)Cl)c1ccc(Cl)cc1 (centres undefined),-48*,-2,.,0,-2,8
O=C(CCl)NCCCCCCCCCNC(=O)CCl,8,4,-1,3,-2,4
CC(CN1CCCC1)OC(=O)c1ccccc1Cl (centres undefined),8,18*,-8,.,2,-1
CC=Cc1ccc2n(c1=O)C[C@H]1[C@H](CO)[C@@H](C(=O)Nc3ccc(-c4ccccc4)cc3)N(C(C)=O)[C@@H]21 (mixture of isomers),3,-2,9,0,1,-3
C[C@H](CO)N1C[C@H](C)[C@H](CN(C)S(C)(=O)=O)Oc2ccc(NC(=O)C3CCCCC3)cc2C1=O,0,-1,0,41*,3,5
Cc1ccc(CN2CCN(Cc3cnn(-c4ccc(Cl)cc4)c3)CC2CCO)o1 (centres undefined),8,26*,5,.,2,-28
Cc1ccc(-c2nnn(CC(=O)N(Cc3ccccc3)C(C(=O)NC(C)(C)C)c3ccncc3)n2)o1 (centres undefined),14,0,9,.,0,-6
COC(=O)C[C@H]1CC[C@@H]2[C@H](COc3ccc(NC(=O)c4ccccc4F)cc3C(=O)N2C)O1,-1,-6,-4,0,2,0
CC(=O)N(CCC(c1ccco1)C(C)C)Cc1ccc(Cl)cc1 (centres undefined),.,0,-1,.,-6,0
SMILES,rRNA inh HTS,SIRT5 inh,MLL AF4-AF9 inh,E-sel inducer,ERAP1 inh,S100A4 MyoIIA
CN1c2ccc(-c3cccc(F)c3)cc2[C@@H]2[C@@H](CCN2C(=O)c2cccc(F)c2)[C@@H]1CO,-13,-1,11,0,-6,1
O=C(N/N=C/c1cccs1)c1n[nH]c2c1CCCC2,-3,.,1,75*,.,7
COc1ccc(CNC(=O)CCNC(=O)c2ccc(C(C)(C)C)cc2)cc1OC,12,1,-1,0,-1,8
C[C@@H]1CN([C@@H](C)CO)C(=O)c2cc(NS(=O)(=O)c3ccc(Cl)cc3)ccc2O[C@@H]1CN(C)Cc1ccc(C(=O)O)cc1,3,1,-1,0,0,-4
O=C(C[C@@H]1C[C@H]2c3cc(NC(=O)CC4CC4)ccc3O[C@H]2[C@@H](CO)O1)NCCN1CCCCC1,5,1,1,0,9,0
CCCN1[C@H](C(=O)OC)[C@@H](CO)[C@@H]2Cn3c(ccc(-c4ccncc4)c3=O)[C@@H]21,1,0,-3,0,-1,5
CCS(=O)(=O)NCC[C@H]1CC[C@H](NC(=O)C2CC2)[C@@H](CO)O1,2,5,-6,-1,-3,18
COc1ncnc(OC)c1S(=O)(=O)NCc1ccccc1,8,-3,0,50*,-2,-3
Clc1ccc(-n2nnnc2-c2cnc3ccccc3c2-c2ccccc2)cc1,-21*,-4,1,.,2,-4
COc1cc(/C=N/N(C)S(=O)(=O)c2ccc(C)cc2)cc([N+](=O)[O-])c1O,6,4,31*,.,-1,0
Cc1ccc(-c2cc(C(=O)N/N=C/c3ccc(F)cc3)n[nH]2)o1,-24*,-1,4,3,1,0
NNc1nc2c(Cl)ccc(Cl)c2s1,-26*,1,?,-1,-1,-1
Cc1cc(C)c2nc(N3CCCC(C(=O)NC4CCCC4)C3)sc2c1 (centres undefined),3,-5,-1,0,-2,-5
Nc1nc(CSC(=S)N2CCCCC2)nc(Nc2ccccc2)n1,-4,-2,3,.,0,0
COC(=O)c1cc(NC(=O)CN(c2ccccc2OC)S(=O)(=O)c2ccccc2)ccc1Cl,-21*,9,.,.,2,1
Cc1cc(OC(=O)c2cc(Cl)ccc2Cl)c([N+](=O)[O-])c(=O)[nH]1,-18,0,-4,0,-4,-5
C[C@@H]1CN([C@@H](C)CO)C(=O)c2cc(NS(=O)(=O)c3cccs3)ccc2O[C@@H]1CN(C)C(=O)Nc1ccc2c(c1)OCO2,-1,2,1,36*,-2,14
CN(C)C(=O)C[C@@H]1C=C[C@@H](NC(=O)Nc2cccc(F)c2)[C@H](CO)O1,1,-3,-22,0,5,5
Cn1c(SCC(=O)CC(=O)Nc2ccccc2)nnc1-c1ccc(O)cc1,-18*,4,3,.,2,-5
Cc1ccccc1CNc1ncnc2cc(Cl)ccc12,5,-4,-3,51*,-3,-4
COc1ccc2c3c(n(C)c2c1)[C@H](CO)N(Cc1nccs1)CC31CN(C)C1,2,.,3,0,.,.
